Data reported in publication PMC2847577 (Molecular cell, 2009).
Positions count from the first letter of the chain named. Names and notes keep the numbering of the source. Like-named read-outs stand apart in the source and are kept apart here. No end group written: not given here.

How the values were obtained:
[1] = molecular target: Puc^1-390 (Drosophila); assay: AUC
[2] = molecular target: Puc^1-390 (Drosophila); assay: AUC; remark: listed apart in the source
[3] = molecular target: SPOP^MATH (Homo sapiens, UniProt O43791); assay: Surface Plasmon Resonance; type: binding; conditions: Surface Plasmon Resonance (BIACORE), wildtype SPOP^MATH
Outline: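 SPOP MATH domain expressed in E. coli BL21(DE3) GOLD as a GST fusion and purified by affinity, ion-exchange and gel-filtration chromatography. Binding of substrate-derived SPOP-binding-consensus peptides was measured by surface plasmon resonance on a BIACORE3000, and binding constants were reported.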

[4] = molecular target: Puc^93-107 (Drosophila); assay: SPR
[5] = molecular target: SPOP^MATH (human, UniProt O43791 28-166); assay: crystal structure
[6] = molecular target: the molecule itself; assay: AUC
[7] = molecular target: the molecule itself; assay: crystal structure
[8] = molecular target: Cul3^NTD (UniProt Q13618 1-384); assay: AUC
Sequence of Cul3^NTD (Q13618 1-384): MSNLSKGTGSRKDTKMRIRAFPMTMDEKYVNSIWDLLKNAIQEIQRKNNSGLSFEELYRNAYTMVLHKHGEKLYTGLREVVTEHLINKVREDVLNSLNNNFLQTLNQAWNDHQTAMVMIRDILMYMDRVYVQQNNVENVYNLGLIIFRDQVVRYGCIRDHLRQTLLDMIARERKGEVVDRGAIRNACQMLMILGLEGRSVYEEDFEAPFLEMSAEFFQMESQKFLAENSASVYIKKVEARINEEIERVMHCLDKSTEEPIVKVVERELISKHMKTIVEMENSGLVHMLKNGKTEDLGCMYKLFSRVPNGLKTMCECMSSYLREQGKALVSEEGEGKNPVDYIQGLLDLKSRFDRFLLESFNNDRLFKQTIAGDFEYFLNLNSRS

Molecule: SPOP^MATH-BTB+ (from UniProt O43791 28-329) (domain or fragment)
- stoichiometry N [1]: 2 SPOP per Puc
- stoichiometry N [2]: 2 SPOP per Puc

Molecule: DSTTEGTPADGFTVL [MacroH2A pep2]
- binding to SPOP^MATH (result in words) [3]: negligible binding

Molecule: SPOP^MATH (from UniProt O43791 28-166) (domain or fragment)
- Kd [4]: 4 µM

Molecule: MacroH2A^166-179: Synthetic peptide for the MacroH2A SPOP-binding region, residues 166-179 (KAASADSTTEGTPAD)
- binding to SPOP^MATH (result in words) [3]: sufficient for binding

Molecule: Ac-LACDEVTSTTSSSTA (N-terminus assumed) [Puc^93-107]
- binding to SPOP^MATH (result in words) [3]: sufficient for binding

B1: MacroH2A_pep1 (peptide)
peptide: KAASADSTTEGTPAD
- binding result [5]: binds

B2: SPOP^MATH-BTB+ (domain or fragment, human, UniProt O43791 28-329, looked up)
chain: KVVKFSYMWTINNFSFCREEMGEVIKSSTFSSGANDKLKWCLRVNPKGLDEESKDYLSLYLLLVSCPKSEVRAKFKFSILNAKGEETKAMESQRAYRFVQGKDWGFKKFIRRDFLLDEANGLLPDDKLTLFCEVSVVQDSVNISGQNTMNMVKVPECRLADELGGLWENSRFTDCCLCVAGQEFQAHKAILAARSPVFSAMFEHEMEESKKNRVEINDVEPEVFKEMMCFIYTGKAPNLDKMADDLLAAADKYALERLKVMCEDALCSNLSVENAAEILILADLHSADQLKTQAVDFINYHA
- binding result [6]: binds

B3: SPOP^BTB+ (domain or fragment, human, UniProt O43791 172-329, looked up)
chain: GQNTMNMVKVPECRLADELGGLWENSRFTDCCLCVAGQEFQAHKAILAARSPVFSAMFEHEMEESKKNRVEINDVEPEVFKEMMCFIYTGKAPNLDKMADDLLAAADKYALERLKVMCEDALCSNLSVENAAEILILADLHSADQLKTQAVDFINYHA
- binding result [7]: binds
- stoichiometry N [8]: 1 SPOP per Cul3 (2:2)

B4: SPOP^BTB+ L186D, L190D, L193D, I217K (domain or fragment, human, UniProt O43791 172-329, looked up)
chain: B3 chain with L15D, L19D, L22D, I46K
- stoichiometry N [8]: 1 SPOP per Cul3 (1:1)

B5: Ci SBC2 peptide (peptide)
peptide: NTLFPDVSSSTH
- binding result [5]: binds

B6: Gig^1-258 (domain or fragment, human, UniProt Q9H2C0 1-258, looked up)
chain: MAEGSAVSDPQHAARLLRALSSFREESRFCDAHLVLDGEEIPVQKNILAAASPYIRTKLNYNPPKDDGSTYKIELEGISVMVMREILDYIFSGQIRLNEDTIQDVVQAADLLLLTDLKTLCCEFLEGCIAAENCIGIRDFALHYCLHHVHYLATEYLETHFRDVSSTEEFLELSPQKLKEVISLEKLNVGNERYVFEAVIRWIAHDTEIRKVHMKDVMSALWVSGLDSSYLREQMLNEPLVREIVKECSNIPLSQPQQ
modifications: selenomethionines (structure phased by SAD)
- binding result [7]: binds

B7: SPOP^BTB (domain or fragment, human, UniProt O43791 173-297, looked up)
chain: QNTMNMVKVPECRLADELGGLWENSRFTDCCLCVAGQEFQAHKAILAARSPVFSAMFEHEMEESKKNRVEINDVEPEVFKEMMCFIYTGKAPNLDKMADDLLAAADKYALERLKVMCEDALCSNL
- stoichiometry N [8]: 1 SPOP per Cul3 (2:2)

B8: Puc SBC1_pep1 (peptide)
peptide: DEVTSTTSSS
- binding result [5]: binds
